Screening results deposited in PubChem BioAssay by several laboratories.
Shown are actives, neighbours in structure and some others; about 3% of the full set was active somewhere.
proKLK7 act: proKLK7 zymogen activators, primary screen, biochemical, fluorescence intensity | purified proKLK7, EDANS-DABCYL substrate fluorescence; 100% is mature enzyme control, 0% vehicle | AID 652039, 2013 | hit rate 0.9% among 370,000 | Kallikrein-7 (Homo sapiens), P49862 | activation, % at 7 µM;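 active means activation above the mean of all tested compounds plus 3 SD, computed per campaign excluding outliers beyond control limits, cut at about 13% in these data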
Target sequence (P49862 whole entry, looked up): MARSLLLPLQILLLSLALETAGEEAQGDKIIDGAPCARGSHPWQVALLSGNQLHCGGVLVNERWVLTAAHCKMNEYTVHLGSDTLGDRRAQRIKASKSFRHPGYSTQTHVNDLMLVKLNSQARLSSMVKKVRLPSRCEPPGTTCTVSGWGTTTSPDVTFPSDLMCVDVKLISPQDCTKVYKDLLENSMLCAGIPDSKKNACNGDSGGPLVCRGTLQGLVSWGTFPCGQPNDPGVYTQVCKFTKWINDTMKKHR
PLC-beta3 inh: human PLC-beta3 inhibitors, primary screen, biochemical, fluorescence; inhibition, % at 12.2 µM; Purified PLC-beta3, fluorogenic substrate; 1-phosphatidylinositol 4,5-bisphosphate phosphodiesterase beta-3 (Homo sapiens), Q01970; hit rate 0.18% among 370,000; in the data active means inhibition above about 11%;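 further: 0% = median of compound wells on plate and 100% = full blocker control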
NRP1-CendR mod: modulators of CendR peptide binding to NRP-1, primary screen, biochemical, fluorescence polarization, uHTS; FAM-RPARPAR peptide binding to NRP-1; inhibition, % at 25 µM; hit rate 0.85% among 360,000; AID 602438, 2012; Neuropilin-1 (Homo sapiens), O14786;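 active means inhibition or corrected inhibition above about 18%, plus a signal ratio from 0.5 to 1.5, limit read from the data, passing the limit was not always enough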
Tn7 DDE FP: inhibitors of Tn7 peptide binding to fibrin DD(E), primary screen, biochemical, fluorescence polarization, human fibrin, Tn7 probe. hit rate 0.13% among 370,000. FP displacement of FITC-Tn7 peptide from fibrin DD(E); 0% = median of compound wells per plate. inhibition, % at 8.3 µM. AID 720508, 2013. Fibrinogen beta chain (Homo sapiens), P02675;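 active means inhibition above the mean of compounds falling within the control limits plus 3 SD of them, cut at about 14% in these data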;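 further: 0% = plate median of compound wells and 100% = 10 µM Aha-Tn7 peptide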
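Test system: human clot-derived fibrin DD(E) complex / Quantity: 2 µM final DD(E) protein / Incubation: 10 min plus 3 h, room temperature / Measured by: fluorescence polarization / Benchmarks: high control of 10 µM Aha-Tn7 peptide / Replicates: singlicate testing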
Tn6 DDE FP: inhibitors of Tn6 peptide binding to fibrin DD(E), primary screen, biochemical, fluorescence polarization, human fibrin, Tn6 probe. inhibition, % at 8.3 µM. hit rate 0.21% among 370,000. Fibrin DD(E) TRITC-Tn6 fluorescence polarization displacement. AID 720509, 2013. Fibrinogen beta chain (Homo sapiens), P02675;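 active means inhibition above a per-campaign cutoff: mean of compounds within control limits plus 3 SD, cut at about 15% in these data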;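 further: 0% = median of all compound wells on the plate and 100% = blocking peptide control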
PLC-gamma1 inh: PLC-gamma1 enzyme inhibitors, primary screen, biochemical, fluorescence, purified enzyme | 1-phosphatidylinositol 4,5-bisphosphate phosphodiesterase gamma-1 (Homo sapiens), P19174 | fluorogenic substrate | inhibition, % at 12.2 µM | hit rate 0.84% among 370,000; in the data active means inhibition above about 9.5%
KLK7 act conf: proKLK7 zymogen activators, confirmation, biochemical, fluorescence intensity, triplicate; shares compounds with proKLK7 act; purified proKLK7, EDANS-DABCYL substrate fluorescence; scaled: vehicle 0, mature enzyme 100; activation, % at 7 µM; hit rate 68% among 3,200;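 active means activation, as change over the incubation, above the mean of all tested compounds plus 3 SD, cut at about 13% in these data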
EDANS interfere: EDANS-DABCYL substrate optical interference, artefact control for kallikrein-7 zymogen activator project, biochemical, fluorescence intensity, high throughput | hit rate 80% among 3,200 | AID 686952, 2013 | no enzyme, 4 h; solvent 0%, active enzyme control 100% | activation, % at 7 µM | shares compounds with proKLK7 act;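 active means activation above the all-compound mean plus 3 SD, ignoring values outside control-based bounds, cut at about 4.8% in these data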;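 further: value is the 4 h activation minus the activation read at time zero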
K7 EDANS ctr: counter-screen for kallikrein-7 activators: EDANS-DABCYL interference, dose response; EC50, µM; EDANS-DABCYL peptide fluorescence interference, no enzyme; hit rate 20% among 250; shares compounds with proKLK7 act; AID 720493;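 active means compounds that raise the fluorescence signal in this interference counterscreen, with EC50 at or below 10 µM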;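 further: intact quenched peptide substrate alone read at 355 nm excitation and 520 nm emission; signal is fluorescence gain from T0 to T4 after four hours at room temperature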
* marks the source's active call; other numbers are inactive results; i = inactive; nt = no result given.

SMILES	proKLK7 act	PLC-beta3 inh	NRP1-CendR mod	Tn7 DDE FP	Tn6 DDE FP	PLC-gamma1 inh	KLK7 act conf	EDANS interfere	others
CCN(CC)CCCNc1cc(C(F)(F)F)c(C#N)c2nc3ccccc3n12	53*	i	-27	1	6	i	-7	-11
O=C(OCC#CCSc1nnc(-c2cccc3ccccc23)o1)c1sccc1Cl	nt	-4	nt	-1	-1	-6	nt	nt
COc1ccc2ccccc2c1C1NC(=O)c2ccccc2N1 (configuration not stated)	16*	-409	9	-4	7	-307	13	6.6*
CC(C)(C)C(=O)Nc1ccc(Sc2ccc([N+](=O)[O-])cc2)cc1	1	-2	3	3	3	9	nt	nt
CNC(=S)NCCN1CCOCC1	0	0	-1	-6	-1	-1	nt	nt
NC(=O)NN=C1CCN2CCCc3cccc1c32	30*	i	-12	0	4	i	51*	55*
Nc1ccc(N=Nc2ccccc2O)c(N)c1	40*	-60	10	-1	2	-40	101*	99*
COC(=O)c1ccc(Cn2ccc3ccc(-c4ccc5ccn(Cc6ccc(C(=O)OC)cc6)c5c4)cc32)cc1	0	-105	nt	5	2	-78	nt	nt
CNc1cncc(-c2cccc(OC)c2F)n1	37*	i	8	-1	-1	i	35*	53*
CN[C@H]1C[C@H]2c3[nH]c4cccc(-c5ccccc5)c4c3CCN2C[C@H]1[C@H](C)O	-3	-217	nt	-12	-6	-194	nt	nt
CCOC(=O)NC(NC(=S)Nc1ccc(OC)cc1)C(Cl)(Cl)Cl (configuration not stated)	0	-1	-2	3	2	0	nt	nt
COc1ccc2ccc3cccc[n+]3c2c1	21*	-245	1	-2	-3	-175	18*	19*
CCCCOCCCNC(=O)C[C@H]1C[C@@]2(C(=O)OC)C(=C[C@H](C(C)(C)C)O[C@@H]2C)N(Cc2ccco2)C1=O	0	4	nt	-4	-7	-1	nt	nt
O=Cc1ccc(/C=C2\c3ccccc3C(=O)N2c2ccccc2)o1	34*	-149	nt	-6	-6	-106	62*	59*
O=C(c1cccs1)C1CCN(c2ncnc3sccc23)CC1	nt	1	nt	0	-6	0	nt	nt
CC(=O)N1CCCN(C(=O)CCn2nnc3ccccc32)CC1	-1	0	nt	7	-1	-3	nt	nt
O=C1c2[nH]c3ccccc3c2CC1N1C(=O)c2ccccc2C1=O (configuration not stated)	30*	-42	7	-9	11	-30	19*	18*
Cc1ccc(N2CC(=O)N(NC(=O)c3sc4nc(C)cc(C)c4c3N)CC2=O)cc1	86*	i	13	4	4	i	23*	21*
CCOC(=O)c1cc2nc(-c3ccco3)cc(C(F)(F)F)n2n1	19*	i	12	-3	-8	i	0	-2
C=CCNc1sc(C(=O)c2ccc(C)cc2)c(N)c1C#N	186*	-20	-12	5	-2	-20	22*	15*	K7 EDANS ctr=>70
C=CCOc1ccc(/C=N/NC(=O)c2c(C)nc3ccc(Cl)cn23)cc1	23*	-10	7	-1	-3	-5	348*	333*
CC(=O)Nc1ccc(CNc2nc(NCC3CC3)nc3ccsc23)cc1	0	4	-6	1	8	5	nt	nt
CN(C(=O)c1ccncc1)c1nnc(-c2ccccn2)s1	64*	-34	8	4	3	-36	88*	81*
COC(=O)/C=C/c1c(C)nc(NCc2ccccc2)nc1Cl	29*	-48	-22	1	-4	-36	50*	51*
CCOC(=O)[C@@]12CN(C(=O)OC(C)(C)C)CC=C1N(Cc1ccc(OC)cc1)C(=O)[C@H]2CC(=O)NCc1cccs1	0	3	nt	-3	1	2	nt	nt
SMILES	proKLK7 act	PLC-beta3 inh	NRP1-CendR mod	Tn7 DDE FP	Tn6 DDE FP	PLC-gamma1 inh	KLK7 act conf	EDANS interfere	others
N#CC1=C(N)C(C#N)(C#N)[C@H](c2ccncc2)[C@H]2CN(C(=O)OCc3ccccc3)CC=C12	31*	-133	-22	6	0	-105	27*	21*
Cc1cccc(CN2CCc3c([nH]c4ccccc34)C2C(C)(C)C)n1 (configuration not stated)	13*	-117	-18	11	-5	-93	7	12*
COc1ccc(-c2cc3ccccc3oc2=O)cc1	8	i	13	0	-4	i	nt	nt
Cc1c(C2(O)CCCCC2)[nH]c2cnccc12	77*	-486	-1	7	0	-338	24*	14*	K7 EDANS ctr=>70
O=C1c2ccccc2NC(c2ccccc2)N1Cc1ccco1 (configuration not stated)	17*	-420	-9	2	10	-341	17*	7.5*	K7 EDANS ctr=>70
CCN(CC)S(=O)(=O)c1cc(C(=O)O)c(Cl)cc1Cl	0	4	4	-5	-4	5	nt	nt
CCOC(=O)C1CCCN(C(=O)c2cc(-c3ccco3)nc3ccccc23)C1 (configuration not stated)	31*	-323	-18	3	2	-263	31*	34*
O=C(c1cc(-c2ccco2)nc2ccccc12)N1CCCC(C(F)(F)F)C1 (configuration not stated)	48*	i	-21	5	1	i	66*	67*
CC1=C2NC(N)=[N+](Cc3ccc4c(c3)OCO4)CC2NOC1 (configuration not stated)	nt	-6	nt	5	7	-4	nt	nt
c1cc(-c2ccc(N3CCOCC3)cc2)n2ccnc2c1	79*	i	-9	3	-1	i	47*	59*
CC(C)CN1C(=O)[C@]2(CC(=O)N(C)C2c2ccccc2)c2cc(-n3cc(-c4ccccc4)nn3)ccc21 (some centres not stated)	1	4	nt	-1	-7	8	nt	nt
